{"source": "ChEMBL document CHEMBL1759947", "about": "“Synthesis and evaluation of arylquinones as BACE1 inhibitors, β-amyloid peptide aggregation inhibitors, and destabilizers of preformed β-amyloid fibrils” (Bioorg Med Chem Lett, 2011)", "key": {"SH-SY5Y": {"system": "SH-SY5Y", "experiment": "Cytotoxicity against human SH-SY5Y cells up to 20 uM for 24 hrs by MTT assay; call rule not given here", "format": "cell-based", "procedure,_shortened": "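SH-SY5Y neuroblastoma cells; viability by mitochondrial reduction of MTT to formazan, reported as percent cell death at a single concentration.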"}, "[1]": {"experiment": "Induction of amyloid beta (25 to 35) disaggregation after 4 days by Thioflavin-T fluorescence assay", "procedure,_shortened": "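Aβ(25–35) first held at 37 °C for 4 days to form fibrils, then exposed to quinone for another 4 days at 37 °C; remaining fibrils measured by thioflavin-T fluorescence (ex 448/em 483 nm) with ThT blank subtracted; IC50 derived.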"}, "[2]": {"experiment": "Inhibition of amyloid beta (25 to 35) aggregation for 4 days by Thioflavin-T fluorescence assay", "procedure,_shortened": "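Aβ(25–35) dissolved at 1 mM in PBS (stock), diluted, mixed with quinone and held at 37 °C for 4 days; aggregation read by thioflavin-T fluorescence (ex 448/em 483 nm) after subtracting a ThT blank; IC50 derived.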"}, "Beta-secretase 1": {"molecular_target": "Beta-secretase 1 (Homo sapiens, UniProt P56817)", "sequence (P56817 whole entry)": "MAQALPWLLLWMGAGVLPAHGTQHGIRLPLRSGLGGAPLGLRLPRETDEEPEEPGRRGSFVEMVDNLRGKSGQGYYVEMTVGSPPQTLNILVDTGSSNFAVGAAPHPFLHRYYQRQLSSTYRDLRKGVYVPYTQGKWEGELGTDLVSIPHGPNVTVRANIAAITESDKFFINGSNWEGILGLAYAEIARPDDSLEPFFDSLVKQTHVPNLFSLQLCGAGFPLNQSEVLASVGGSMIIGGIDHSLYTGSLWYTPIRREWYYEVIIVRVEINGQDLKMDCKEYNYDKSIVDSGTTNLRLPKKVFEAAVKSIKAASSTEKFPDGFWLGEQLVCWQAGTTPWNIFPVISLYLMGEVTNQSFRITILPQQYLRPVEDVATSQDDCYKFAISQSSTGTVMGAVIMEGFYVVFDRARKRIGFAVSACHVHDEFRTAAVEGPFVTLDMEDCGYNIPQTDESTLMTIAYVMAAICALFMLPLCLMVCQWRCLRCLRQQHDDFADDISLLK", "experiment": "Inhibition of human recombinant BACE1 preincubated after 1 hr by fluorescence assay"}}}
{"smiles": "O=C1C=C(c2ccccc2)C(=O)C=C1c1ccccc1", "values": [{"measurement": "Activity", "setting": "SH-SY5Y", "result": "Toxic"}]}
{"smiles": "COc1ccc(C2=CC(=O)C=C(c3ccc(F)cc3)C2=O)cc1", "values": [{"measurement": "Activity", "setting": "SH-SY5Y", "result": 62.5, "unit": "%"}]}
{"smiles": "CC(=O)Oc1cc(-c2ccccc2)c(OC(C)=O)c(-c2ccccc2)c1", "values": [{"measurement": "IC50", "setting": "[1]", "result": "Not Active"}, {"measurement": "IC50", "setting": "[2]", "result": "Not Active"}, {"measurement": "IC50", "setting": "Beta-secretase 1", "result": 20, "unit": "µM"}, {"measurement": "Activity", "setting": "SH-SY5Y", "result": "Non-toxic"}]}
{"smiles": "COc1cccc2c1C(=O)C(c1ccc(O)cc1)=CC2=O", "values": [{"measurement": "IC50", "setting": "[1]; read-out: IC50", "result": 5.05, "unit": "µM"}, {"measurement": "IC50", "setting": "[2]; read-out: IC50", "result": 16.6, "unit": "µM"}, {"measurement": "IC50", "setting": "Beta-secretase 1", "result": 10.3, "unit": "µM"}, {"measurement": "Activity", "setting": "SH-SY5Y", "result": "Non-toxic"}]}
{"smiles": "O=C1C=C(c2ccccc2)C(=O)C(c2ccccc2)=C1", "values": [{"measurement": "IC50", "setting": "[1]; read-out: IC50", "result": 9, "unit": "µM"}, {"measurement": "IC50", "setting": "[2]; read-out: IC50", "result": 9.28, "unit": "µM"}, {"measurement": "IC50", "setting": "Beta-secretase 1", "result": 11.4, "unit": "µM"}, {"measurement": "Activity", "setting": "SH-SY5Y", "result": "Non-toxic"}]}
{"smiles": "O=C1C=C(c2ccc(C(F)(F)F)cc2)C(=O)C=C1c1ccccc1", "values": [{"measurement": "IC50", "setting": "[1]; read-out: IC50", "result": 12.3, "unit": "µM"}, {"measurement": "IC50", "setting": "[2]; read-out: IC50", "result": 14.2, "unit": "µM"}, {"measurement": "IC50", "setting": "Beta-secretase 1", "result": 6.52, "unit": "µM"}, {"measurement": "Activity", "setting": "SH-SY5Y", "result": "Non-toxic"}]}
{"smiles": "O=C1C=C(c2ccccc2)C(=O)c2ccccc21", "values": [{"measurement": "IC50", "setting": "[1]", "result": "Not Active"}, {"measurement": "IC50", "setting": "[2]", "result": "Not Active"}, {"measurement": "IC50", "setting": "Beta-secretase 1", "result": 9.33, "unit": "µM"}, {"measurement": "Activity", "setting": "SH-SY5Y", "result": "Non-toxic"}]}
{"smiles": "O=C1C=C(c2ccccc2)C(=O)c2c(O)cccc21", "values": [{"measurement": "IC50", "setting": "[1]", "result": "Not Active"}, {"measurement": "IC50", "setting": "[2]", "result": "Not Active"}, {"measurement": "IC50", "setting": "Beta-secretase 1", "result": 8.98, "unit": "µM"}, {"measurement": "Activity", "setting": "SH-SY5Y", "result": "Non-toxic"}]}
{"smiles": "COc1ccc(-c2cc(O)cc(-c3ccccc3)c2OC(C)=O)cc1", "values": [{"measurement": "IC50", "setting": "[1]", "result": "Not Active"}, {"measurement": "IC50", "setting": "[2]", "result": "Not Active"}, {"measurement": "IC50", "setting": "Beta-secretase 1", "result": 11.3, "unit": "µM"}, {"measurement": "Activity", "setting": "SH-SY5Y", "result": "Non-toxic"}]}
{"smiles": "O=C1C=C(c2ccccc2)C(=O)C(c2ccc(C(F)(F)F)cc2)=C1", "values": [{"measurement": "Activity", "setting": "SH-SY5Y", "result": 100, "unit": "%"}]}
{"smiles": "COc1ccc(C2=CC(=O)C=C(c3ccccc3)C2=O)cc1", "values": [{"measurement": "IC50", "setting": "[1]; read-out: IC50", "result": 7.87, "unit": "µM"}, {"measurement": "IC50", "setting": "[2]; read-out: IC50", "result": 9.56, "unit": "µM"}, {"measurement": "IC50", "setting": "Beta-secretase 1", "result": 13.4, "unit": "µM"}, {"measurement": "Activity", "setting": "SH-SY5Y", "result": "Non-toxic"}]}
{"smiles": "COc1ccc(-c2cc(OC(C)=O)cc(-c3ccccc3)c2OC(C)=O)cc1", "values": [{"measurement": "IC50", "setting": "[1]", "result": "Not Active"}, {"measurement": "IC50", "setting": "[2]", "result": "Not Active"}, {"measurement": "IC50", "setting": "Beta-secretase 1", "result": 11.1, "unit": "µM"}, {"measurement": "Activity", "setting": "SH-SY5Y", "result": "Non-toxic"}]}
{"smiles": "COc1ccc(C2=CC(=O)C(c3ccc(OC)cc3)=CC2=O)cc1", "values": [{"measurement": "IC50", "setting": "[1]; read-out: IC50", "result": 7.15, "unit": "µM"}, {"measurement": "IC50", "setting": "[2]; read-out: IC50", "result": 6.37, "unit": "µM"}, {"measurement": "IC50", "setting": "Beta-secretase 1", "result": 23.3, "unit": "µM"}, {"measurement": "Activity", "setting": "SH-SY5Y", "result": "Non-toxic"}]}
{"smiles": "COc1ccc(C2=CC(=O)C(c3ccccc3)=CC2=O)cc1", "values": [{"measurement": "Activity", "setting": "SH-SY5Y", "result": 56.29, "unit": "%"}]}
{"smiles": "O=C1C(c2ccccc2)=CC(=O)c2c(O)cccc21", "values": [{"measurement": "IC50", "setting": "[1]", "result": "Not Active"}, {"measurement": "IC50", "setting": "[2]", "result": "Not Active"}, {"measurement": "IC50", "setting": "Beta-secretase 1", "result": 12.6, "unit": "µM"}, {"measurement": "Activity", "setting": "SH-SY5Y", "result": "Non-toxic"}]}
{"smiles": "Oc1cc(-c2ccccc2)c(O)cc1-c1ccccc1", "values": [{"measurement": "IC50", "setting": "[1]; read-out: IC50", "result": 14.3, "unit": "µM"}, {"measurement": "IC50", "setting": "[2]; read-out: IC50", "result": "> 50", "unit": "µM"}, {"measurement": "IC50", "setting": "Beta-secretase 1", "result": 16, "unit": "µM"}, {"measurement": "Activity", "setting": "SH-SY5Y", "result": "Non-toxic"}]}
{"smiles": "COc1ccc(C2=CC(=O)C(c3ccc(F)cc3)=CC2=O)cc1", "values": [{"measurement": "Activity", "setting": "SH-SY5Y", "result": 66.22, "unit": "%"}]}
{"smiles": "O=C1C=C(c2ccc(O)cc2)C(=O)c2ccccc21", "values": [{"measurement": "IC50", "setting": "[1]", "result": "Not Active"}, {"measurement": "IC50", "setting": "[2]", "result": "Not Active"}, {"measurement": "IC50", "setting": "Beta-secretase 1", "result": 8.22, "unit": "µM"}, {"measurement": "Activity", "setting": "SH-SY5Y", "result": "Non-toxic"}]}
{"smiles": "COc1ccc(C2=CC(=O)c3c(OC)cccc3C2=O)cc1", "values": [{"measurement": "IC50", "setting": "[1]", "result": "Not Active"}, {"measurement": "IC50", "setting": "[2]; read-out: IC50", "result": 22.6, "unit": "µM"}, {"measurement": "IC50", "setting": "Beta-secretase 1", "result": 11.2, "unit": "µM"}, {"measurement": "Activity", "setting": "SH-SY5Y", "result": "Non-toxic"}]}
{"smiles": "O=C1C=C(c2ccc(F)cc2)C(=O)C=C1c1ccccc1", "values": [{"measurement": "Activity", "setting": "SH-SY5Y", "result": 78.08, "unit": "%"}]}
{"smiles": "CC(=O)Oc1cc(-c2ccc(C(F)(F)F)cc2)c(OC(C)=O)cc1-c1ccccc1", "values": [{"measurement": "IC50", "setting": "[1]; read-out: IC50", "result": "> 50", "unit": "µM"}, {"measurement": "IC50", "setting": "[2]; read-out: IC50", "result": "> 50", "unit": "µM"}, {"measurement": "Activity", "setting": "SH-SY5Y", "result": "Non-toxic"}]}
{"smiles": "COc1ccc(-c2cc(OC(C)=O)c(-c3ccc(OC)cc3)cc2OC(C)=O)cc1", "values": [{"measurement": "IC50", "setting": "[1]; read-out: IC50", "result": "> 50", "unit": "µM"}, {"measurement": "IC50", "setting": "[2]", "result": "Not Active"}, {"measurement": "IC50", "setting": "Beta-secretase 1", "result": 23.9, "unit": "µM"}, {"measurement": "Activity", "setting": "SH-SY5Y", "result": "Non-toxic"}]}
{"smiles": "O=C1C(c2ccc(O)cc2)=CC(=O)c2c(O)cccc21", "values": [{"measurement": "IC50", "setting": "[1]", "result": "Not Active"}, {"measurement": "IC50", "setting": "[2]", "result": "Not Active"}, {"measurement": "IC50", "setting": "Beta-secretase 1", "result": 16.1, "unit": "µM"}, {"measurement": "Activity", "setting": "SH-SY5Y", "result": "Non-toxic"}]}
{"smiles": "COc1ccc(-c2cc(O)cc(-c3ccccc3)c2O)cc1", "values": [{"measurement": "IC50", "setting": "[1]; read-out: IC50", "result": 8.24, "unit": "µM"}, {"measurement": "IC50", "setting": "[2]; read-out: IC50", "result": 17.8, "unit": "µM"}, {"measurement": "IC50", "setting": "Beta-secretase 1", "result": 9.1, "unit": "µM"}, {"measurement": "Activity", "setting": "SH-SY5Y", "result": "Non-toxic"}]}
